Results as given in ChEMBL document CHEMBL4261561, “Thiosemicarbazone-based selective proliferation inactivators inhibit gastric cancer cell growth, invasion, and migration” (Medchemcomm, 2017).

Experiments:
Format in all cases: functional, cell-based
MGC-803 = experiment: Antiproliferative activity against human MGC803 cells after 72 hrs by MTT assay; settings: MGC-803, 72 h
Procedure, shortened: (§1)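 Exponentially growing cells were seeded at about 3×10^3 per well and left 24 h, then given fresh medium with a range of compound concentrations for 72 h. MTT solution (5 mg/mL) was added for another 4 h. Medium was removed, formazan was dissolved in DMSO, and absorbance was read at 570 nm. IC50 was derived statistically.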

SMMC-7721 = experiment: Antiproliferative activity against human SMMC7721 cells after 72 hrs by MTT assay; settings: SMMC-7721, 72 h; procedure, shortened: as §1
MCF7 = experiment: Antiproliferative activity against human MCF7 cells after 72 hrs by MTT assay; settings: MCF7, 72 h; procedure, shortened: as §1

Work on `C/C(=N\NC(=S)N1CCN(C(=O)OC(C)(C)C)CC1)c1cc(Cl)ccc1O` yielded an IC50 (MGC-803) of 58.4 µM, an IC50 (SMMC-7721) of over 64 µM and an IC50 (MCF7) of over 64 µM.

`Oc1ccccc1/C=N/NC(=S)Nc1ccccc1` showed an IC50 (MGC-803) of 2.42 µM, an IC50 (SMMC-7721) of 34.1 µM and an IC50 (MCF7) of 12.4 µM.

`C/C(=N\NC(=S)N1CCOCC1)c1cccc(O)c1` was tested, and the IC50 (MGC-803) was over 64 µM, the IC50 (SMMC-7721) was over 64 µM and the IC50 (MCF7) was over 64 µM.

`Oc1c(Br)cc(Br)cc1/C=N/NC(=S)N1CCOCC1` showed an IC50 (MGC-803) of 20.4 µM, an IC50 (SMMC-7721) of 32.6 µM and an IC50 (MCF7) of over 64 µM.

`CC(C)(C)OC(=O)N1CCN(C(=S)N/N=C/c2ccccc2O)CC1` gave an IC50 (MGC-803) of 10.2 µM, an IC50 (SMMC-7721) of 27.3 µM and an IC50 (MCF7) of 41.9 µM.

`COc1ccc(/C=N/NC(=S)N2CCOCC2)c(O)c1` gave an IC50 (MGC-803) of 56.1 µM, an IC50 (SMMC-7721) of 38.3 µM and an IC50 (MCF7) of over 64 µM.

Molecule `C/C(=N\NC(=S)N1CCOCC1)c1ccccc1O` has an IC50 (MGC-803) of 11.2 µM, an IC50 (SMMC-7721) of over 64 µM and an IC50 (MCF7) of 49.2 µM.

In the case of `S=C(N/N=C/c1ccc2ccccc2c1)N1CCOCC1`, the IC50 (MGC-803) is reported as 32.6 µM, the IC50 (SMMC-7721) is reported as over 64 µM and the IC50 (MCF7) is reported as over 64 µM.

Work on `COc1cc(/C=N/NC(=S)N2CCOCC2)cc(OC)c1OC` yielded an IC50 (MGC-803) of over 64 µM, an IC50 (SMMC-7721) of over 64 µM and an IC50 (MCF7) of over 64 µM.
